Experimental data of several laboratories.
Each line is one published result; the experiments were not run side by side.
YES1: Tyrosine-protein kinase Yes (YES1, Homo sapiens, UniProt P07947)

For `Nc1nc(Nc2ccccc2)sc1C(=O)c1c(F)cccc1F`, the remaining activity was 26% (YES1; enzyme activity; inhibitor; 10 µM).
The remaining activity of `Cc1cnc(NC2CCOCC2)nc1-n1cnc(C(=O)NC(CN)c2cc(F)cc(Cl)c2)c1` (stereo not shown) is reported as 97% (YES1; enzyme activity; inhibitor; radiometric; 1 µM).
`CS(=O)(=O)N1CCCC(NC(=O)[C@H](CCC2CCCCC2)NC(=O)c2ccc(CNC(=O)c3cnc4ccccn34)cc2)C1` (stereo partly shown) has a remaining binding of 88% (YES1; cell-free assay; competition with immobilised ligand; 0.1 µM).
The activity vs control of `Cc1cc(NC(=O)c2cccc3cc(-c4cccc5[nH]nc(N)c45)ccc23)ccc1F` is reported as 108% (YES1; enzyme activity; inhibitor; 0.1 µM).
The remaining signal of `Cc1ccc(Nc2nccc(N(C)c3ccc4c(C)n(C)nc4c3)n2)cc1S(N)(=O)=O` is reported as 52.6% (YES1; cell-free assay; 0.5 µM).
For `COc1cc2nccc(Oc3ccc(NC(=O)c4c5n(n(-c6ccc(F)cc6)c4=O)CCCC5)cc3)c2cc1OC`, the inhibition was 1% (YES1; enzyme activity; inhibitor; 0.1 µM).
`CCCCN(CCCC)C(=O)CN1C[C@H](c2cc(OC)c3c(c2)OCO3)[C@@H](C(=O)O)[C@@H]1CC(C)(C)CCC` has a remaining binding of 100% (YES1; cell-free assay; competition with immobilised ligand; 1 µM).
`O=C1NC(=O)c2cc(Nc3ccc(F)cc3)c(Nc3ccc(F)cc3)cc21` has a remaining signal of 86.6% (YES1; cell-free assay; 0.5 µM).
The remaining binding of `CN(C)C(=O)Cn1cc(-c2nc(C3(c4ccc(-c5cnc(N)nc5)cc4)CC3)no2)cn1` is reported as 87% (YES1; cell-free assay; competition with immobilised ligand; 1 µM).
`Cc1ccc(NC(=O)c2ccc(C)c(C(F)(F)F)c2)cc1C#Cc1nn(C2CCC(O)CC2)c2ncnc(N)c12` (stereo not shown) has a remaining signal of 0% (YES1; cell-free assay; 10 µM).
For `O=C(O)[C@@H]1[C@@H](Cn2nnc3ccccc3c2=O)CC[C@H]1C(=O)c1ccc(OCCC2CCOCC2)cc1`, the remaining binding was 100% (YES1; cell-free assay; competition with immobilised ligand; 1 µM).
`CCN(CC)c1ccc(C2=NNC(=O)CC2C)cc1[N+](=O)[O-]` (stereo not shown) gave a remaining activity of 105% (YES1; enzyme activity; inhibitor; 10 µM).
`Nc1ncnc2occ(-c3ccc(NC(=O)Nc4cc(C(F)(F)F)ccc4F)cc3)c12` gave a remaining signal of 2.9% (YES1; cell-free assay; 20 µM).
For `CC(C)(C)C(=O)c1sc(NC2CCCCC2)nc1N`, the remaining activity was 109% (YES1; enzyme activity; inhibitor; 10 µM).
For `CC/C(=N\NC(=O)NCc1cccc(O)c1)c1ccc(O)c(C)c1O`, the inhibition was 6.2% (Tyrosine-protein kinase Yes (YES1, Homo sapiens, UniProt P07947, T348I); enzyme activity; inhibitor; 0.1 µM).
For `O=C(Nc1cnn(-c2csc(C(=O)NC3COC3)c2)c1)Nc1c(F)cccc1Cl`, the remaining activity was 91% (YES1; enzyme activity; inhibitor; 5 µM).
With `C=CC(=O)Nc1cc(Nc2nccc(Nc3cc(Cl)c(F)cc3C(C)(C)O)n2)c(OC)cc1N1CC[C@@H](N(C)C)C1` the inhibition was 51% (YES1; enzyme activity; inhibitor; 1 µM).
`COc1cc(Cl)c(C(=O)N[C@@H](CN[C@H]2CC[C@@H](N)CC2)Cc2ccc(C#N)cc2)cc1-c1ccc(CN[C@H](C)c2ccc(C)cc2)o1` has a remaining activity of 62% (YES1; enzyme activity; inhibitor; 1 µM).
With `Cn1c(=O)n(-c2ccc(C(C)(C)C#N)cc2)c2c3cc(-c4cnc5ccccc5c4)ccc3ncc21` the remaining activity was 69% (YES1; enzyme activity; inhibitor; 10 µM).
With `COc1cc(Nc2cnc(C#N)c(O[C@H](C)CN(C)C)n2)ncc1-c1cnn(C)c1` the remaining activity was 39% (YES1; enzyme activity; inhibitor; radiometric; 10 µM).
For `FC(F)(F)Oc1cccc(-c2cnc3ccc(-c4ccncc4)nn23)c1`, the activity vs control was 77% (YES1; enzyme activity; inhibitor; radiometric; 5 µM).
`C[C@@H]1CN(c2cc(-c3n[nH]c4ccc(OC5(C)CC5)cc34)ncn2)C[C@H](C)O1` has a remaining binding of 80% (YES1; cell-free assay; competition with immobilised ligand; 0.1 µM).
`CN(c1ncccc1CNc1nc(Nc2ccc3c(c2)CC(=O)N3)ncc1C(F)(F)F)S(C)(=O)=O` has an inhibition of 51.6% (YES1; enzyme activity; inhibitor; 1 µM).
`CS(=O)(=O)NCC[C@H](NC(=O)c1cncc2c1cnn2-c1ccc(F)cc1)c1ccnc(S(C)(=O)=O)c1` has a remaining binding of 100% (YES1; cell-free assay; competition with immobilised ligand; 1 µM).
The remaining activity of `Cc1sc(C(=O)NC2COC2)cc1-n1cc(NC(=O)Nc2c(F)cccc2Cl)cn1` is reported as 81.4% (YES1; enzyme activity; inhibitor; 10 µM).
For `CC(C)(C)c1nc2c(s1)c1nc(N)ncc1c1ccc(NS(=O)(=O)c3c(F)cccc3F)c(F)c12`, the remaining activity was 124% (YES1; enzyme activity; inhibitor; radiometric; 1 µM).
With `CCC(=O)N[C@H]1CC[C@@H](C(=O)N(C)c2ccc(-c3nc4ccccc4o3)cc2)C1` the remaining binding was 82% (YES1; cell-free assay; competition with immobilised ligand; 1 µM).
`c1ccc(CNc2nc(N3CCOc4ccccc43)nc3c2CCCC3)cc1` has an inhibition of -4.3% (YES1; target engagement in cells; inhibitor; chemoproteomics; 20 mM).
With `COc1cc2ncnc(Nc3ccc(Oc4ccccc4)c(C)c3C)c2cc1OC` the inhibition was 88% (YES1; enzyme activity; inhibitor; 1 µM).
`CNC(=O)c1cc(Oc2ccc(NC(=O)Nc3ccc(Cl)c(C(F)(F)F)c3)cc2)ccn1` has a remaining signal of 82.8% (YES1; cell-free assay; 0.5 µM).
With `C[C@@H](c1cccc(C#N)c1)n1cc(Cl)cc(C(N)=O)c1=N` the remaining binding was 93% (YES1; cell-free assay; competition with immobilised ligand; 1 µM).
